According to ChEMBL document CHEMBL3272068, “Synthesis and biological activities of some N4-substituted 4-aminopyrazolo(3,4-d)pyrimidines” (J Med Chem, 1976):

What was measured:
[1] = Antiproliferative activity against human Nc37 cells assessed as cell viability at 0.1 mM after 72 hrs by trypan blue dye based hemocytometer analysis relative to control; parameters: species or system NC-37; details: read-out: Activity
Method in brief: (§1)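 Nc 37 (normal donor buffy coat), RPMI 6410 (myeloblastic leukemia) and murine L1210 cells. Compound dissolved in Me2SO, held at 37° overnight for sterilization, diluted in RPMI 1640 + 10% fetal calf serum to final 10⁻⁴ M with 0.5% Me2SO. Unagitated tubes seeded at 2–5 × 10⁵ cells/ml from log-phase stocks. Trypan blue (0.05%) hemocytometer counts every 24 h. Viable density versus control at 72 h banded into rating categories.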

[2] = Antiproliferative activity against human RPMI6410 cells assessed as cell viability at 0.1 mM after 72 hrs by trypan blue dye based hemocytometer analysis relative to control; assay type: functional; details: RPMI 6410, 72 h, read-out: Activity; method in brief: as §1
L1210 = assay: Antiproliferative activity against mouse L1210 cells assessed as cell viability at 0.1 mM after 72 hrs by trypan blue dye based hemocytometer analysis relative to control; assay type: functional; details: L1210, 72 h, read-out: Activity; method in brief: as §1
[3] = Antiproliferative activity against human RPMI6410 cells assessed as growth inhibition at 0.1 mM; assay type: functional; details: RPMI 6410; method in brief: as §1

SMILES: c1ccc(CNc2ncnc3[nH]ncc23)cc1
- viability at 72 h, 100 µM [1]: 30%
- viability at 100 µM [2]: 30%
- viability at 100 µM (L1210): 0%

SMILES: CCNc1ncnc2[nH]ncc12
- viability at 72 h, 100 µM [1]: 90%
- viability at 100 µM [2]: 90%
- viability at 100 µM (L1210): 60%

SMILES: CC(C)Nc1ncnc2[nH]ncc12
- viability at 72 h, 100 µM [1]: 30%
- viability at 100 µM [2]: 60%
- viability at 100 µM (L1210): 90%

SMILES: CCCCNC(=O)Nc1ncnc2[nH]cnc12
- inhibition at 100 µM [3]: 70%

SMILES: C=CCNc1ncnc2[nH]ncc12
- viability at 72 h, 100 µM [1]: 60%
- viability at 100 µM [2]: 30%
- viability at 100 µM (L1210): 60%

SMILES: O=C(O)CNC(=O)Nc1ncnc2[nH]ncc12
- viability at 72 h, 100 µM [1]: 90%
- viability at 100 µM [2]: 60%
- viability at 100 µM (L1210): 80%

SMILES: CC(C)NC(=O)Nc1ncnc2[nH]ncc12
- viability at 72 h, 100 µM [1]: 30%
- viability at 100 µM [2]: 80%
- viability at 100 µM (L1210): 80%

SMILES: C=CCNC(=O)Nc1ncnc2[nH]ncc12
- viability at 72 h, 100 µM [1]: 30%
- viability at 100 µM [2]: 90%
- viability at 100 µM (L1210): 0%

SMILES: C#CCNC(=O)Nc1ncnc2[nH]ncc12
- viability at 72 h, 100 µM [1]: 90%
- viability at 100 µM [2]: 30%
- viability at 100 µM (L1210): 60%

SMILES: CCCCNC(=O)Nc1ncnc2[nH]ncc12
- viability at 72 h, 100 µM [1]: 80%
- viability at 100 µM [2]: 80%
- viability at 100 µM (L1210): 60%

SMILES: CC(C)CNC(=O)Nc1ncnc2[nH]ncc12
- viability at 72 h, 100 µM [1]: 60%
- viability at 100 µM [2]: 60%
- viability at 100 µM (L1210): 60%

SMILES: CC(C)(C)NC(=O)Nc1ncnc2[nH]ncc12
- viability at 72 h, 100 µM [1]: 60%
- viability at 100 µM [2]: 60%
- viability at 100 µM (L1210): 30%

SMILES: CCCCCNC(=O)Nc1ncnc2[nH]ncc12
- viability at 72 h, 100 µM [1]: 0%
- viability at 100 µM [2]: 30%
- viability at 100 µM (L1210): 30%

SMILES: CC(C)CCNC(=O)Nc1ncnc2[nH]ncc12
- viability at 72 h, 100 µM [1]: 60%
- viability at 100 µM [2]: 60%
- viability at 100 µM (L1210): 60%

SMILES: CC(C)(C)CNC(=O)Nc1ncnc2[nH]ncc12
- viability at 72 h, 100 µM [1]: 60%
- viability at 100 µM [2]: 60%
- viability at 100 µM (L1210): 30%

SMILES: C[C@@H](O)[C@H](NC(=O)Nc1ncnc2[nH]ncc12)C(=O)O
- viability at 72 h, 100 µM [1]: 30%
- viability at 100 µM [2]: 30%
- viability at 100 µM (L1210): 30%

SMILES: CCCCCCCCNC(=O)Nc1ncnc2[nH]ncc12
- viability at 72 h, 100 µM [1]: 0%
- viability at 100 µM [2]: 0%
- viability at 100 µM (L1210): 0%

SMILES: CCOCCNC(=O)Nc1ncnc2[nH]ncc12
- viability at 72 h, 100 µM [1]: 80%
- viability at 100 µM [2]: 30%
- viability at 100 µM (L1210): 80%

SMILES: O=C(Nc1ncnc2[nH]ncc12)NC12CC3CC(CC(C3)C1)C2
- viability at 72 h, 100 µM [1]: 30%
- viability at 100 µM [2]: 30%
- viability at 100 µM (L1210): 0%

SMILES: O=C(NCCCc1ccccc1)Nc1ncnc2[nH]ncc12
- viability at 72 h, 100 µM [1]: 30%
- viability at 100 µM [2]: 60%
- viability at 100 µM (L1210): 60%

SMILES: O=C(NCCCCc1ccccc1)Nc1ncnc2[nH]ncc12
- viability at 72 h, 100 µM [1]: 60%
- viability at 100 µM [2]: 80%
- viability at 100 µM (L1210): 30%

SMILES: O=C(Nc1ccccc1)Nc1ncnc2[nH]ncc12
- viability at 72 h, 100 µM [1]: 90%
- viability at 100 µM [2]: 30%
- viability at 100 µM (L1210): 60%

SMILES: O=C(Nc1ccccc1F)Nc1ncnc2[nH]ncc12
- viability at 72 h, 100 µM [1]: 90%
- viability at 100 µM [2]: 60%
- viability at 100 µM (L1210): 60%

SMILES: O=C(Nc1ccccc1Cl)Nc1ncnc2[nH]ncc12
- viability at 72 h, 100 µM [1]: 90%
- viability at 100 µM [2]: 80%
- viability at 100 µM (L1210): 60%

SMILES: O=C(Nc1cccc(Cl)c1)Nc1ncnc2[nH]ncc12
- viability at 72 h, 100 µM [1]: 0%
- viability at 100 µM [2]: 0%
- viability at 100 µM (L1210): 0%

SMILES: O=C(Nc1ccc(Cl)cc1)Nc1ncnc2[nH]ncc12
- viability at 72 h, 100 µM [1]: 30%
- viability at 100 µM [2]: 30%
- viability at 100 µM (L1210): 30%

SMILES: CCCCCNC(=O)Nc1ncnc2[nH]cnc12
- inhibition at 100 µM [3]: 70%

SMILES: CC(C)CCNC(=O)Nc1ncnc2[nH]cnc12
- inhibition at 100 µM [3]: 70%

SMILES: CC(C)CCNc1ncnc2[nH]ncc12
- viability at 72 h, 100 µM [1]: 0%
- viability at 100 µM [2]: 30%
- viability at 100 µM (L1210): 0%
